In ChEMBL document CHEMBL3853331, “Preparation, Antiepileptic Activity, and Cardiovascular Safety of Dihydropyrazoles as Brain-Penetrant T-Type Calcium Channel Blockers” (J Med Chem, 2016):

Tests used:
[1] = biological target: T1, Voltage-dependent T-type calcium channel subunit alpha-1H (Homo sapiens, UniProt O95180); assay: Inhibition of human T-type calcium channel Cav3.2 expressed in CHO cells assessed as inhibition of calcium tail current at -60 mV holding potential measured after 150 secs by QPatch assay; type: cell-based
T1 sequence (O95180 whole entry): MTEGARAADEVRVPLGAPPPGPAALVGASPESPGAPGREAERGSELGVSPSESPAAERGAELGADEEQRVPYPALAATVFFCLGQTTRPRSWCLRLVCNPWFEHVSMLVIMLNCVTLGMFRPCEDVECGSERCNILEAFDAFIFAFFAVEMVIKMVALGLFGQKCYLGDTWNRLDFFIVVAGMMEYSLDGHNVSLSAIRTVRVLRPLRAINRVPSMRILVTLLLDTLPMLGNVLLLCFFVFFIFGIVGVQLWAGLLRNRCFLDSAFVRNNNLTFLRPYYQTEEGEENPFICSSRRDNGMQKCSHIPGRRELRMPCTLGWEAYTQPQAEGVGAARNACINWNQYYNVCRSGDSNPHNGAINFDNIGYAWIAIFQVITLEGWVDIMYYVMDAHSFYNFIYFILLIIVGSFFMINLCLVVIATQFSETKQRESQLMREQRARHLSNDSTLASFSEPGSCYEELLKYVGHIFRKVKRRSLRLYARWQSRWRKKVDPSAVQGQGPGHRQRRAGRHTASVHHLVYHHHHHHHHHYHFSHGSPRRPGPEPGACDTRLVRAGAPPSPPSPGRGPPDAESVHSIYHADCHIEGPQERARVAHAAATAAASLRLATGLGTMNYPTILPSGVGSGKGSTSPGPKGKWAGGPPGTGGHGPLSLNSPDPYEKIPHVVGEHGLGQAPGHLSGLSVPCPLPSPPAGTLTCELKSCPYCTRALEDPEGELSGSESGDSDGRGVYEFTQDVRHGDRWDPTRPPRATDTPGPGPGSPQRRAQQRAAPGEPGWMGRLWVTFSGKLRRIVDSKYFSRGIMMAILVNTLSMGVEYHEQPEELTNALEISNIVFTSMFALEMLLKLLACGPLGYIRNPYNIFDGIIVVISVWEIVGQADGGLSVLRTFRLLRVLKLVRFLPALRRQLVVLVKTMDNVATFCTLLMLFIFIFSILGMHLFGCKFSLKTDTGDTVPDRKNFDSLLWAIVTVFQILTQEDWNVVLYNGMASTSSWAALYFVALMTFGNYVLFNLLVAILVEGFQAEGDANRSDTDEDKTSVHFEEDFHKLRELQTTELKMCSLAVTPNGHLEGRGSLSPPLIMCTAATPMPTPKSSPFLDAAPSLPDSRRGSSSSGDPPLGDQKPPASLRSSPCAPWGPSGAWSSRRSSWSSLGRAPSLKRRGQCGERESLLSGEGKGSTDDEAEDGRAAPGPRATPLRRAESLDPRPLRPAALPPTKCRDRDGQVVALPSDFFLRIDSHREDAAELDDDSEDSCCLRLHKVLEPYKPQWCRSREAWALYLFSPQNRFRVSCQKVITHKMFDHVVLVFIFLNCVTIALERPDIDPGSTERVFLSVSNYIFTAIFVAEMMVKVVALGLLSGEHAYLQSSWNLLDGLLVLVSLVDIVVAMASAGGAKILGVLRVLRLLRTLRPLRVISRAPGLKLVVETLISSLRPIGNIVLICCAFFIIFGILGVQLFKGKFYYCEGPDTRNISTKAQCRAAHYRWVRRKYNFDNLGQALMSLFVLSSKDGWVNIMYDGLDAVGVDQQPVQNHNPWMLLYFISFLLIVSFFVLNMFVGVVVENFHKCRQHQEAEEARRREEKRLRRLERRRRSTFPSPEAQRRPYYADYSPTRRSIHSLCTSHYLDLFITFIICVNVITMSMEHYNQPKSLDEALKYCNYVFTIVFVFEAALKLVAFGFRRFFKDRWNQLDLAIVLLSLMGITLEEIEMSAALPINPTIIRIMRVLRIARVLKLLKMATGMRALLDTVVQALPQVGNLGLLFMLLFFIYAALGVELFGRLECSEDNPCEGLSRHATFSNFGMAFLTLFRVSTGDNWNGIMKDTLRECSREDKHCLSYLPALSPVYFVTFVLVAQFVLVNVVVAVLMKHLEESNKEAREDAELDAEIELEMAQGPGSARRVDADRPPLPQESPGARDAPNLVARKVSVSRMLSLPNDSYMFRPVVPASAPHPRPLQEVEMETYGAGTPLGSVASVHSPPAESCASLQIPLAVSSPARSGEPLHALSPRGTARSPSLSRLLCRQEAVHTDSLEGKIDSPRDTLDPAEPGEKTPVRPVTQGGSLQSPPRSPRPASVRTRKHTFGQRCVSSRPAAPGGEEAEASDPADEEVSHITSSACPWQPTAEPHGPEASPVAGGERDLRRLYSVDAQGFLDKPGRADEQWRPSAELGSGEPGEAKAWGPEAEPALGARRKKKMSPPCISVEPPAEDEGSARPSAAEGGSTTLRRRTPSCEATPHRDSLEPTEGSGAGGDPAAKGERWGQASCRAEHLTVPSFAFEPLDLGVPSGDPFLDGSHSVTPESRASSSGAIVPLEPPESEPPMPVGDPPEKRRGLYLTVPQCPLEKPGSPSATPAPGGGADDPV
In short: (§1)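 CHO cells stably expressing human Cav3.1, Cav3.2 or Cav3.3, automated QPatch recording. 3-ms depolarization to +20 mV from a holding potential of -90 or -60 mV. Ca2+ tail current measured at -60 mV. Cs-glutamate internal and TEA-Cl external solution with 5 mM Ca2+. Effect read 150 s after application.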

[2] = Fraction unbound in human plasma; type: ADME, cell-free
[3] = Tmax in Wistar rat plasma at 2 mg/kg, po administered 2 hrs after aminobenzotriazol-treatment; type: ADME, organism-based
In short: (§2)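 Rats dosed orally with the CYP inhibitor aminobenzotriazol 2 h before the iv dose of 0.2 mg/kg. Oral dose was 2 mg/kg.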

Rattus norvegicus [4] = assay: Cardiovascular toxicity in spontaneously hypertensive rat assessed as decrease in mean […] pressure at 100 mg/kg, po by telemetry method; type: organism-based; conditions: in vivo
In short: (§3)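 Conscious, freely moving male spontaneously hypertensive rats with telemetry recording MAP, HR and ECG. Single oral dose (5 ml/kg) given as a suspension in 0.5% w/v methylcellulose in water, in the morning during the sleep phase. Vehicle controls run in parallel, n = 8 per group.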

[5] = Metabolic stability in rat microsomes measured per mg protein; type: ADME, Microsome
[6] = Tmax in Wistar rat plasma at 2 mg/kg, po; type: ADME, organism-based
[7] = Drug uptake in Wistar rat CSF at 100 mg/kg, po measured after 1 hr; type: ADME, organism-based, Cerebrospinal fluid; conditions: read-out: Drug uptake
In short: (§4)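 Male Wistar rats given oral doses of 10, 30 or 100 mg/kg. Plasma, brain and CSF collected at 1 h, and at 3 h for the 10 mg/kg dose; compound concentrations measured in each.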

[8] = Drug uptake in Wistar rat brain at 100 mg/kg, po measured after 1 hr; type: ADME, organism-based; conditions: read-out: Drug uptake; in short: as §4
Cytochrome P450 3A4 = Cytochrome P450 3A4 (Homo sapiens, UniProt P08684); assay: Inhibition of CYP3A4 (unknown origin) using testosterone as substrate; type: ADME
Chain of Cytochrome P450 3A4 (P08684 whole entry): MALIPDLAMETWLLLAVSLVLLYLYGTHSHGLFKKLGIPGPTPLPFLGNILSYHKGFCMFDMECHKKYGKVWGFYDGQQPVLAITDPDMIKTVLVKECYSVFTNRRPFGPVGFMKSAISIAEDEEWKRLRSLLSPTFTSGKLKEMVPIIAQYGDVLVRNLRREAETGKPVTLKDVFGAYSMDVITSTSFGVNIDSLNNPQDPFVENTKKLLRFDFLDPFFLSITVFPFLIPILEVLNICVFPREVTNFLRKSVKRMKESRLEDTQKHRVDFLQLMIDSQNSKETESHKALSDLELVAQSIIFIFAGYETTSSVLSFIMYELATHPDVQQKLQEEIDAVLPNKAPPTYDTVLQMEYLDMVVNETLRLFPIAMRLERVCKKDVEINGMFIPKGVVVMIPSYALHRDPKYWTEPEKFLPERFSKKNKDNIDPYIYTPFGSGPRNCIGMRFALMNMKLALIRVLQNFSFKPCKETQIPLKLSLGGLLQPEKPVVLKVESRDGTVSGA

Rattus norvegicus [9] = organism: Rattus norvegicus; assay: Inhibition of Wistar rat brain neuronal sodium channel assessed as peak inward current at 10 uM measured during last peak
In short: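 Cortical neurons from E18 Wistar rat embryos, cultured 9-15 days, recorded by manual patch clamp from a holding potential of -80 mV. K+ currents: one 50-ms step to 0 mV, fast as peak outward and slow as end-of-pulse current. Na+ currents: train of fifteen 10-ms steps to 0 mV, peak inward current read at the first and last pulses. Effects read at least 180 s after application.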

Cytochrome P450 2C9 = Cytochrome P450 2C9 (Homo sapiens, UniProt P11712); assay: Inhibition of CYP2C9 (unknown origin); type: ADME
Chain of Cytochrome P450 2C9 (P11712 whole entry): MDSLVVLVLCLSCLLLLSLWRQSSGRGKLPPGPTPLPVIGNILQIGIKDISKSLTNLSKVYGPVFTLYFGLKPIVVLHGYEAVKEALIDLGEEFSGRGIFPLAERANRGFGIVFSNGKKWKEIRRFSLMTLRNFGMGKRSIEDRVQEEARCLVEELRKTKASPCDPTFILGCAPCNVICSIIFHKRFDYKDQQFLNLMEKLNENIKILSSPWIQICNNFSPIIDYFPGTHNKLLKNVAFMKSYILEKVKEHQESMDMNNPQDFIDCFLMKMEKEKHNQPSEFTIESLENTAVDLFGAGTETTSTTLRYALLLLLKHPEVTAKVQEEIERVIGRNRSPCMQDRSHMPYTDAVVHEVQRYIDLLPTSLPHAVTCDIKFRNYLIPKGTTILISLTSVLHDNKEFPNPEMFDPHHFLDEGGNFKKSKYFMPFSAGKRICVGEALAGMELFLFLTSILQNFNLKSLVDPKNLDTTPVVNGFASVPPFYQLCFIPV

[10] = biological target: T1, Voltage-dependent T-type calcium channel subunit alpha-1H; assay: Inhibition of human T-type calcium channel Cav3.2 expressed in CHO cells assessed as inhibition of calcium tail current at -90 mV holding potential measured after 150 secs by QPatch assay; type: cell-based; in short: as §1
Rattus norvegicus [11] = assay: Anticonvulsant activity in WAG/Rij rat model of generalized nonconvulsive absence-like epilepsy assessed as decrease in number of spontaneous seizures at 100 mg/kg, po administered as single dose at beginning of nocturnal active phase measured over 12 hrs by radiotelometry relative to vehicle control
[12] = Tmax in Beagle dog plasma at 10 mg/kg, po; type: ADME, organism-based, Canis lupus familiaris
Rattus norvegicus [13] = assay: Cardiovascular toxicity in spontaneously hypertensive rat assessed as reduction in mean […] pressure after 18 hrs at 100 mg/kg, po; type: organism-based; conditions: in vivo; in short: as §3
[14] = Clearance in Wistar rat plasma at 0.2 mg/kg, iv; type: ADME, organism-based
In short: (§5)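 Male Wistar rats dosed iv at 0.2 mg/kg or po at 2 mg/kg. In the inhibited arm, the broad CYP inhibitor aminobenzotriazol was given orally 2 h before dosing. Clearance, Vss and half-life derived from plasma concentrations after the iv dose; Cmax and Tmax from the po dose.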

[15] = Clearance in Wistar rat plasma at 0.2 mg/kg, iv administered 2 hrs after aminobenzotriazol-treatment; type: ADME, organism-based; in short: as §5
[16] = Metabolic stability in mouse microsomes measured per mg protein; type: ADME, Microsome
[17] = biological target: Voltage-dependent T-type calcium channel subunit alpha-1G (Homo sapiens, UniProt O43497); assay: Inhibition of human T-type calcium channel Cav3.1 expressed in CHO cells assessed as inhibition of calcium tail current at -60 mV holding potential measured after 150 secs by QPatch assay; type: cell-based; in short: as §1
[18] = Drug uptake in Wistar rat brain at 10 mg/kg, po measured after 3 hrs; type: ADME, organism-based; conditions: read-out: Drug uptake; in short: as §4
[19] = Volume of distribution at steady state in Wistar rat plasma at 0.2 mg/kg, iv administered 2 hrs after aminobenzotriazol-treatment; type: ADME, organism-based; conditions: read-out: Vdss; in short: as §2
[20] = Volume of distribution at steady state in Wistar rat plasma at 0.2 mg/kg, iv; type: ADME, organism-based; conditions: read-out: Vdss
[21] = biological target: Voltage-dependent T-type calcium channel subunit alpha-1I (Homo sapiens, UniProt Q9P0X4); assay: Inhibition of T-type calcium channel Cav3.3 (unknown origin) expressed in HEK293 cells assessed as calcium influx by Fluo-4-AM dye-based FLIPR assay; type: cell-based
In short: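 HEK293 cells stably expressing the channel, seeded overnight and loaded 1 h at 37°C with 3 µM Fluo-4-AM. Compounds given as a 3-fold dilution series from 10 µM to 0.05 nM and incubated 3 min. For T-type channels, dilutions in TEAC buffer and stimulation with 10 mM final CaCl2. For Cav1.2, dilutions in assay buffer and stimulation with 20 mM final KCl. IC50 from area under the fluorescence trace against vehicle; mean of at least two experiments.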

MDR1 = assay: Efflux ratio of permeability in MDCK cells expressing MDR1 (unknown origin); type: ADME, cell-based, Canis lupus familiaris; conditions: dog
In short: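 MDR1-transfected MDCK cell monolayers. Compound tested at 1 µM. Apparent permeability measured in both directions, apical to basolateral and basolateral to apical. Efflux ratio taken from the two directional permeabilities.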

[22] = Cmax in Wistar rat plasma at 2 mg/kg, po administered 2 hrs after aminobenzotriazol-treatment; type: ADME, organism-based; set-up: dose 2 mg/kg, route oral; in short: as §5
[23] = Cmax in Wistar rat plasma at 2 mg/kg, po; type: ADME, organism-based; set-up: dose 2 mg/kg, route oral; in short: as §5
Rattus norvegicus [24] = assay: Cardiotoxicity in rat assessed as QT prolongation at 100 mg/kg by electrophysiology method; type: toxicity, organism-based; conditions: in vivo; in short: as §3
Rattus norvegicus [25] = assay: Anticonvulsant activity in WAG/Rij rat model of generalized nonconvulsive absence-like epilepsy assessed as decrease in duration of spontaneous seizures at 100 mg/kg, po administered as single dose at beginning of nocturnal active phase measured over 4 hrs by radiotelometry relative to vehicle control
Rattus norvegicus [26] = assay: Cardiovascular toxicity in spontaneously hypertensive rat assessed as increase in PR interval of ECG at 100 mg/kg, po; type: organism-based; conditions: in vivo; in short: as §3
[27] = Plasma concentration in Wistar rat at 100 mg/kg, po measured after 1 hr; type: ADME, organism-based
[28] = Plasma concentration in Wistar rat at 10 mg/kg, po measured after 1 hr; type: ADME, organism-based
[29] = Drug uptake in Wistar rat CSF at 10 mg/kg, po measured after 1 hr; type: ADME, organism-based, Cerebrospinal fluid; conditions: read-out: Drug uptake; in short: as §4
Rattus norvegicus [30] = assay: Cardiovascular toxicity in spontaneously hypertensive rat assessed as reduction in heart rate at 100 mg/kg, po; type: organism-based; conditions: in vivo; in short: as §3
[31] = Fraction unbound in rat plasma; type: ADME, cell-free

O=C(Nc1ccc(F)cc1)N1N=C(c2ccncc2)CC1c1ccc(F)cc1 (centres undefined) gave an IC50 [1] of 220 nM, a fraction unbound [2] of 0.02 and a Tmax [3] of 396 min. It also gave an Activity (Rattus norvegicus [4]) of 12 mmHg, a microsomal CLint [5] of 104 µL/min/mg and a Tmax [6] of 15 min. The concentration at 1 h [7] was 61 nM, the concentration at 1 h [8] was 4270 nM and the IC50 (Cytochrome P450 3A4) was 1800 nM. For the same molecule, the inhibition (Rattus norvegicus [9]) was 26%, the IC50 (Cytochrome P450 2C9) was 1800 nM and the IC50 [10] was 1700 nM. The inhibition in vivo at 100 mg/kg (Rattus norvegicus [11]) was 63.5%, the Tmax [12] was 45 min and the Activity (Rattus norvegicus [13]) was “Non-Toxic”. The clearance [14] was 110 mL/min/kg, the clearance [15] was 1.6 mL/min/kg and the microsomal CLint [16] was 37 µL/min/mg. The IC50 [17] was 450 nM, the concentration at 3 h [18] was 1150 nM and the Vd [19] was 17 L/kg. The Vd [20] was 23 L/kg, the IC50 [21] was 340 nM and the efflux ratio (MDR1) was 1. The Cmax [22] was 150 nM, the Cmax [23] was 27 nM and the Activity (Rattus norvegicus [24]) was “Non-Toxic”. The inhibition in vivo at 100 mg/kg (Rattus norvegicus [25]) was over 99%, the Activity (Rattus norvegicus [26]) was “Toxic” and the concentration at 1 h [27] was 1230 nM. For the same molecule, the concentration at 1 h [28] was 270 nM, the concentration at 1 h [29] was 19 nM and the Activity (Rattus norvegicus [30]) was “Toxic”. For the same molecule, the fraction unbound [31] was 0.03.
